Measured values reported in ChEMBL document CHEMBL4145619, “Computer-Assisted Discovery of Retinoid X Receptor Modulating Natural Products and Isofunctional Mimetics” (J Med Chem, 2018).
Activity calls are given as the source filed them. No cut-off for these calls is given here.

Molecular target: T1, Retinoic acid receptor gamma (Homo sapiens) (UniProt P13631)
T1 sequence (whole entry): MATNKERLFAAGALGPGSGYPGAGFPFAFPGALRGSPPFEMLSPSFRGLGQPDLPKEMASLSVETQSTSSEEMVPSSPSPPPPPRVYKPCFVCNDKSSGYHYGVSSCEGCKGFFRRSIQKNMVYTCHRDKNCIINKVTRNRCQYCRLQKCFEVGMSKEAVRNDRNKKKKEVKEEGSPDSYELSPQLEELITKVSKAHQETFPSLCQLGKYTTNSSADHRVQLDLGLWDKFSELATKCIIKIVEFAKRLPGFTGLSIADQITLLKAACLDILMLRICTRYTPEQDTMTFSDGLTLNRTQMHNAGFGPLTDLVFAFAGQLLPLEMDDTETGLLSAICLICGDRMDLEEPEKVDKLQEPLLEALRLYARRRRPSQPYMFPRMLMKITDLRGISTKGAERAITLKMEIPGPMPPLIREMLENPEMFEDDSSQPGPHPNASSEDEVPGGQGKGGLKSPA
Assay: Transactivation of human Gal4-fused RARgamma LBD expressed in HEK293T cells at 30 uM after 12 to 14 hrs by dual-glo luciferase assay
Format: cell-based
Procedure, shortened: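 Single-concentration selectivity profiling in Gal4-hybrid reporter gene assays in HEK293T cells. Each nuclear receptor construct (RAR, PPAR, LXR, FXR, CAR, VDR, PXR, RXR) was tested at 30 μM.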

## CC1=C2[C@H](/C=C(\C)C(=O)O)CC[C@@H](C)[C@H]2CC1 [VALERENIC ACID]
  Activity: inactive
